Assay results as given in ChEMBL document CHEMBL1151419, “Antimicrobial effect of halocidin-derived peptide in a mouse model of Listeria infection” (Antimicrob Agents Chemother, 2007).
Converted amounts (≈) assume the structure as drawn. The source made the active and inactive calls. The calls are words filed in the database; no cut-off is given here. Bridge positions count the residues as written; N and C are the ends. Peptide text beside a SMILES is read from it. I, II: the chains in the order shown.

What was measured:
Listeria monocytogenes [1] = experiment: Antimicrobial activity against Listeria monocytogenes ATCC 19111 after 18 hrs by broth microdilution assay in presence of 150 mM NaCl; type: functional; details: ATCC 19111, 18 h
Method in brief: (§1)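 Bacteria were grown overnight to stationary phase in Mueller-Hinton broth at 37°C and diluted to 2 x 10^5 CFU/ml. Line 3 used MHB plus 150 mM NaCl. Peptide stock (640 µg/ml in 0.01% acetic acid) was twofold serially diluted to 10 µg/ml, and 11 µl was added per 100 µl of cells. Turbidity was read after 18 h at 37°C; MIC was the minimum concentration visibly inhibiting growth.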

Staphylococcus aureus [2] = experiment: Antimicrobial activity against methicillin-resistant Staphylococcus aureus CCARM 3695 treated with supernatant containing 2 mg drug incubated for 10 mins with PBS containing 50 % normal human serum centrifuged for 3 hrs by radial diffusion assay; type: functional, organism-based
Method in brief: (§2)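 2 mg peptide incubated 10 min at 37°C in 2 ml PBS, either serum-free or with 50% heat-treated normal human serum. Spun 3 h at 295,000 x g, 4°C. Then 5 µl of supernatant tested by radial diffusion against mid-log MRSA (4 x 10^6 CFU/ml underlay, 3 h at 37°C, overlay, overnight); clear zones measured.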

Enterococcus faecium [3] = experiment: Antimicrobial activity against vancomycin-resistant Enterococcus faecium CCARM 5029 after 18 hrs by broth microdilution assay in presence of 150 mM NaCl; type: functional; details: CCARM 5029, 18 h
Method in brief: (§3)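 Same broth microdilution, but the medium was Mueller-Hinton broth supplemented with 150 mM NaCl. Inoculum 2 x 10^5 CFU/ml final. Peptide twofold series in 0.01% acetic acid (stocks 640 to 10 µg/ml). After 18 h at 37°C, MIC read as the lowest concentration with no visible growth.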

Staphylococcus aureus [4] = experiment: Antimicrobial activity against methicillin-resistant Staphylococcus aureus CCARM 3695 treated with sample containing 200 ug/ml drug incubated with PBS containing 50% normal human serum for 10 mins measured after 3 hrs by radial diffusion assay; type: functional, organism-based
Method in brief: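 Normal human serum from three donors, heat-treated 30 min at 56°C. Peptide at 25–200 µg/ml in PBS with 50% serum, held 10 min at 37°C; 5 µl placed in 3-mm wells. Underlay: 1% agarose, 9 mM phosphate, 1 mM citrate, 0.3 mg/ml TSB, pH 7.4, with 4 x 10^6 CFU/ml mid-log MRSA. After 3 h at 37°C, overlaid (1% agarose, 6% TSB), incubated overnight. Clear zones in units (1 mm = 10 units); triplicate means.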

Listeria monocytogenes [5] = experiment: Antimicrobial activity against Listeria monocytogenes ATCC 19111 after 18 hrs by broth microdilution assay; type: functional; details: ATCC 19111, 18 h; method in brief: as §1
Staphylococcus aureus [6] = experiment: Antimicrobial activity against methicillin-resistant Staphylococcus aureus CCARM 3695 after 18 hrs by broth microdilution assay in presence of 150 mM NaCl; type: functional; details: CCARM 3695, 18 h; method in brief: as §3
Enterococcus faecium [7] = experiment: Antimicrobial activity against vancomycin-resistant Enterococcus faecium CCARM 5029 after 18 hrs by broth microdilution assay; type: functional; details: CCARM 5029, 18 h
Method in brief: (§4)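 Broth microdilution (modified CLSI). Overnight stationary-phase Mueller-Hinton broth cultures diluted to 2 x 10^5 CFU/ml final. Peptide serially twofold diluted in 0.01% acetic acid (stock series 640 down to 10 µg/ml); 11 µl added to 100 µl of bacteria. After 18 h at 37°C, MIC taken as the lowest concentration preventing visible turbidity.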

Staphylococcus aureus [8] = experiment: Antimicrobial activity against methicillin-resistant Staphylococcus aureus CCARM 3695 after 18 hrs by broth microdilution assay; type: functional; details: CCARM 3695, 18 h; method in brief: as §4
Staphylococcus aureus [9] = experiment: Antimicrobial activity against methicillin-resistant Staphylococcus aureus CCARM 3695 treated with supernatant containing 2 mg drug incubated for 10 mins with PBS centrifuged for 3 hrs by radial diffusion assay; type: functional, organism-based; method in brief: as §2
Listeria monocytogenes [10] = experiment: Antibacterial activity against Listeria monocytogenes ATCC 19111 in assay tube containing mixture of erythrocyte/Listeria monocytogenes cells assessed as logarithmic reduction in CFU after 30 mins; type: functional
Method in brief: (§5)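 Washed mid-log L. monocytogenes (final 1 x 10^5 CFU/ml) was mixed with human blood cells (final 5 x 10^8 cells/ml) and peptide (final 40 µg/ml) in PBS at 37°C. A peptide-free control was included. At 10, 20 and 30 min, aliquots were plated on TSA and colonies counted after overnight growth. Blood cells were counted by hemocytometer under light microscopy.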

[11] = Toxicity against human erythrocytes in assay tube containing mixture of erythrocytes/Listeria monocytogenes cells at 40 ug/ml after 30 mins; type: cell-based; details: erythrocyte, 0.5 h; method in brief: as §5

Which MIC (Listeria monocytogenes [1]) does the source give for `CC(C)C[C@H](NC(=O)CNC(=O)[C@H](Cc1cnc[nH]1)NC(=O)[C@H](Cc1cnc[nH]1)NC(=O)[C@H](CC(C)C)NC(=O)[C@H](CC(C)C)NC(=O)[C@H](C)NC(=O)[C@H](CC(N)=O)NC(=O)[C@H](CC(C)C)NC(=O)[C@H](Cc1c[nH]c2ccccc12)NC(=O)[C@@H](N)CCCCN)C(=O)N[C@@H](CC(N)=O)C(=O)N[C@@H](CSSC[C@H](NC(=O)[C@H](CC(N)=O)NC(=O)[C@H](CC(C)C)NC(=O)CNC(=O)[C@H](Cc1cnc[nH]1)NC(=O)[C@H](Cc1cnc[nH]1)NC(=O)[C@H](CC(C)C)NC(=O)[C@H](CC(C)C)NC(=O)[C@H](C)NC(=O)[C@H](CC(N)=O)NC(=O)[C@H](CC(C)C)NC(=O)[C@H](Cc1c[nH]c2ccccc12)NC(=O)[C@@H](N)CCCCN)C(=O)N[C@@H](C)C(=O)N[C@@H](CCCCN)C(=O)NCC(=O)N[C@H](C(=O)N[C@@H](CC(C)C)C(=O)N[C@@H](C)C(=O)O)C(C)C)C(=O)N[C@@H](C)C(=O)N[C@@H](CCCCN)C(=O)NCC(=O)N[C@H](C(=O)N[C@@H](CC(C)C)C(=O)N[C@@H](C)C(=O)O)C(C)C` (I: H-KWLNALLHHGLNCAKGVLA-OH / II: H-KWLNALLHHGLNCAKGVLA-OH; disulfide I:13-II:13) here?
Its MIC is 8 µg/mL.

What about the Activity (Staphylococcus aureus [2]) of the same compound?
The Activity was “inactive”.

And the MIC (Enterococcus faecium [3])?
The MIC was 4 µg/mL.

What about the Activity (Staphylococcus aureus [4]) of the same compound?
Its Activity is “inactive”.

And the MIC (Listeria monocytogenes [5])?
The MIC was 4 µg/mL (≈ 0.972 µM).

What about the MIC (Staphylococcus aureus [6]) of the same compound?
Its MIC is 8 µg/mL.

What about the MIC (Enterococcus faecium [7]) of the same compound?
The MIC was 4 µg/mL (≈ 0.972 µM).

And the MIC (Staphylococcus aureus [8])?
The MIC was 4 µg/mL (≈ 0.972 µM).

What does the source list for `CC(C)C[C@H](NC(=O)CNC(=O)[C@H](Cc1cnc[nH]1)NC(=O)[C@H](Cc1cnc[nH]1)NC(=O)[C@H](CC(C)C)NC(=O)[C@H](CC(C)C)NC(=O)[C@H](C)N)C(=O)N[C@@H](CC(N)=O)C(=O)N[C@@H](CSSC[C@H](NC(=O)[C@H](CC(N)=O)NC(=O)[C@H](CC(C)C)NC(=O)CNC(=O)[C@H](Cc1cnc[nH]1)NC(=O)[C@H](Cc1cnc[nH]1)NC(=O)[C@H](CC(C)C)NC(=O)[C@H](CC(C)C)NC(=O)[C@H](C)NC(=O)[C@H](CC(N)=O)NC(=O)[C@H](CC(C)C)NC(=O)[C@@H](N)Cc1c[nH]c2ccccc12)C(=O)N[C@@H](C)C(=O)N[C@@H](CCCCN)C(=O)NCC(=O)N[C@H](C(=O)N[C@@H](CC(C)C)C(=O)N[C@@H](C)C(=O)O)C(C)C)C(=O)N[C@@H](C)C(=O)N[C@@H](CCCCN)C(=O)NCC(=O)N[C@H](C(=O)N[C@@H](CC(C)C)C(=O)N[C@@H](C)C(=O)O)C(C)C` [HALOCIDIN] (I: H-WLNALLHHGLNCAKGVLA-OH / II: H-ALLHHGLNCAKGVLA-OH; disulfide I:12-II:9)?
MIC (Listeria monocytogenes [1]): > 64 µg/mL; Activity (Staphylococcus aureus [2]): Active; MIC (Enterococcus faecium [3]): > 64 µg/mL; MIC (Listeria monocytogenes [5]): 64 µg/mL (≈ 18.6 µM); MIC (Staphylococcus aureus [6]): 32 µg/mL; Activity (Staphylococcus aureus [9]): Active; MIC (Enterococcus faecium [7]): 64 µg/mL (≈ 18.6 µM); MIC (Staphylococcus aureus [8]): 16 µg/mL (≈ 4.64 µM)

With `CC[C@H](C)[C@H](NC(=O)CN)C(=O)NCC(=O)N[C@@H](C)C(=O)N[C@H](C(=O)N[C@@H](CC(C)C)C(=O)N[C@@H](CCCCN)C(=O)N[C@H](C(=O)N[C@@H](CC(C)C)C(=O)N[C@H](C(=O)N[C@H](C(=O)NCC(=O)N[C@@H](CC(C)C)C(=O)N1CCC[C@H]1C(=O)N[C@@H](C)C(=O)N[C@@H](CC(C)C)C(=O)N[C@H](C(=O)N[C@@H](CO)C(=O)N[C@@H](Cc1c[nH]c2ccccc12)C(=O)N[C@H](C(=O)N[C@@H](CCCCN)C(=O)N[C@@H](CCCNC(=N)N)C(=O)N[C@@H](CCCCN)C(=O)N[C@@H](CCCNC(=N)N)C(=O)N[C@@H](CCC(N)=O)C(=O)N[C@@H](CCC(N)=O)C(N)=O)[C@@H](C)CC)[C@@H](C)CC)[C@@H](C)O)[C@@H](C)O)C(C)C)C(C)C` [MELITTIN] as the compound, how does the Activity (Listeria monocytogenes [10]) read?
The Activity was “Active”.

And the Activity [11]?
The Activity was “Toxic”.

Which Activity (Listeria monocytogenes [10]) does the source give for H-RRWVRRVRRVWRRVVRVVRRWVRR-OH here?
The Activity was “Active”.

What about the Activity [11] of the same compound?
Its Activity is “Toxic”.
